Active and inactive are the calls of the source. The rule behind the calls is not given here.
Assays:
U373 MG = experiment: Growth inhibition of apoptosis resistant human U373 cells assessed as reduction in cell viability incubated for 72 hrs by MTT assay; type: functional, U-373MG ATCC
Method in brief: (§1)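 Cells were grown at 37 °C, 95% humidity and 5% CO₂, trypsinized and seeded. After 24 h they were treated for 72 h with compound from 10 nM to 100 μM, prepared from a 10 mM DMSO stock, or left untreated. Viability was read as MTT reduction to formazan, with untreated control optical density set as 100%. The 50% growth-reducing concentration was derived as the mean of experiments run in sextuplicate.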

Homo sapiens = species on record: Homo sapiens; experiment: Antiproliferative activity against human GSC22 cells assessed as inhibition of cell proliferation at 1 uM incubated for 72 hrs by bromodeoxyuridine incorporation based immunoassay; type: functional
Method in brief: (§2)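 Patient-derived glioblastoma stem-like GSC22 cells were seeded at 1×10^3 cells/well and cultured for 24 h. They were then exposed for 72 h to compound at 1 μM to 30 μM, with DMSO as vehicle control. BrdU was added for the final 4 h. Incorporation was detected with a peroxidase-conjugated anti-BrdU antibody and substrate reaction read at 450/550 nm. Data are mean ± SEM, n=3, compared with vehicle.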

B16-F10 = experiment: Growth inhibition of apoptosis sensitive mouse B16F10 cells assessed as reduction in cell viability incubated for 72 hrs by MTT assay; type: functional; conditions: B16-F10, 72 h; method in brief: as §1
MCF7 = experiment: Growth inhibition of apoptosis sensitive human MCF7 cells assessed as reduction in cell viability incubated for 72 hrs by MTT assay; type: functional; conditions: MCF7, 72 h; method in brief: as §1
SK-MEL-28 = experiment: Growth inhibition of apoptosis resistant human SK-MEL-28 cells assessed as reduction in cell viability incubated for 72 hrs by MTT assay; type: functional; conditions: SK-MEL-28, 72 h; method in brief: as §1
[1] = Antiproliferative activity against human GSC22 cells assessed as inhibition of cell proliferation at 10 uM incubated for 72 hrs by bromodeoxyuridine incorporation based immunoassay; type: functional; method in brief: as §2
Hs 683 = experiment: Growth inhibition of apoptosis sensitive human Hs683 cells assessed as reduction in cell viability incubated for 72 hrs by MTT assay; type: functional; conditions: Hs 683, 72 h; method in brief: as §1
A549 = experiment: Growth inhibition of apoptosis resistant human A549 cells assessed as reduction in cell viability incubated for 72 hrs by MTT assay; type: functional; conditions: A549, 72 h; method in brief: as §1

Structure (SMILES)	GI50 (B16-F10) [µM]	GI50 (MCF7) [µM]	GI50 (SK-MEL-28) [µM]	GI50 (A549) [µM]	GI50 (U373 MG) [µM]	inhibition (Homo sapiens)	inhibition at 10 µM [1] [%]	GI50 (Hs 683) [µM]
CO[C@H]1C[C@H]2C(=C[C@@H]1c1c[nH]c3ccccc13)[C@H]1C[N@@]2Cc2cc3c(cc21)OCO3	4	23	9	18	9	Active	80 to 95	24
CO[C@H]1C[C@H]2C(=C[C@@H]1c1ccc[nH]1)[C@H]1C[N@@]2Cc2cc3c(cc21)OCO3	11	68	67	86	> 100	–	–	95
CO[C@H]1C[C@H]2C(=C[C@@H]1O)[C@H]1C[N@]2[C@@H](OS(C)(=O)=O)c2cc3c(cc21)OCO3	72	> 100	> 100	> 100	> 100	–	–	> 100
CO[C@H]1C[C@H]2C(=C[C@@H]1Cl)[C@H]1C[N@@]2Cc2c1cc1c(c2I)OCO1	> 100	> 100	> 100	> 100	> 100	–	–	> 100
CO[C@H]1C[C@H]2C(=C[C@@H]1NCc1ccccc1)[C@H]1C[N@@]2Cc2cc3c(cc21)OCO3	10	44	65	59	72	–	–	67
CO[C@H]1C[C@H]2C(=C[C@@H]1Cl)[C@H]1C[N@@+]2([O-])Cc2cc3c(cc21)OCO3	> 100	> 100	> 100	> 100	> 100	–	–	> 100
C#CC[N@@+]12Cc3cc4c(cc3[C@H](C1)C1=C[C@H](Cl)[C@@H](OC)C[C@@H]12)OCO4	> 100	> 100	> 100	> 100	> 100	–	–	> 100
CO[C@@H]1C=C[C@@]23c4cc5c(cc4CN(C[C@@H]2O)[C@H]3C1)OCO5 [(+)-HAEMANTHAMINE]	–	–	–	–	–	Active	80 to 95	–
CO[C@H]1C[C@H]2C(=C[C@@H]1Cl)[C@H]1C[N@@]2Cc2c(I)c3c(c(I)c21)OCO3	39	78	> 100	78	> 100	–	–	71

Continued, in another order:

GI50 (B16-F10) [µM]	GI50 (MCF7) [µM]	GI50 (SK-MEL-28) [µM]	GI50 (A549) [µM]	Structure (SMILES)	GI50 (U373 MG) [µM]	inhibition (Homo sapiens)	inhibition at 10 µM [1] [%]	GI50 (Hs 683) [µM]
3	4	4	3	CO[C@H]1C=C2[C@H]3C[N@@](Cc4cc5c(cc43)OCO5)[C@H]2C[C@@H]1OC	5	Active	80 to 95	3
8	13	8	5	CO[C@H]1C[C@H]2C(=C[C@@H]1O)[C@H]1CN2Cc2cc3c(cc21)OCO3	31	–	–	4
40	82	> 100	59	CCO[C@H]1C=C2[C@H]3C[N@@](Cc4cc5c(cc43)OCO5)[C@H]2C[C@@H]1OC	> 100	–	–	> 100
10	28	28	23	C#CCO[C@H]1C=C2[C@H]3C[N@@](Cc4cc5c(cc43)OCO5)[C@H]2C[C@@H]1OC	42	–	–	24
7	17	26	6	CO[C@H]1C[C@H]2C(=C[C@@H]1Cl)[C@H]1C[N@@]2Cc2cc3c(cc21)OCO3	51	–	–	6
7	19	18	9	CO[C@H]1C[C@H]2C(=C[C@H]1Br)[C@H]1C[N@@]2Cc2cc3c(cc21)OCO3	25	–	–	5
7	20	14	10	C=CCO[C@H]1C=C2[C@H]3C[N@@](Cc4cc5c(cc43)OCO5)[C@H]2C[C@@H]1OC	20	–	–	7
